In assay [1] the target is T1, Glucagon-like peptide 1 receptor (Rattus norvegicus) (UniProt P32301).
T1 sequence (whole entry): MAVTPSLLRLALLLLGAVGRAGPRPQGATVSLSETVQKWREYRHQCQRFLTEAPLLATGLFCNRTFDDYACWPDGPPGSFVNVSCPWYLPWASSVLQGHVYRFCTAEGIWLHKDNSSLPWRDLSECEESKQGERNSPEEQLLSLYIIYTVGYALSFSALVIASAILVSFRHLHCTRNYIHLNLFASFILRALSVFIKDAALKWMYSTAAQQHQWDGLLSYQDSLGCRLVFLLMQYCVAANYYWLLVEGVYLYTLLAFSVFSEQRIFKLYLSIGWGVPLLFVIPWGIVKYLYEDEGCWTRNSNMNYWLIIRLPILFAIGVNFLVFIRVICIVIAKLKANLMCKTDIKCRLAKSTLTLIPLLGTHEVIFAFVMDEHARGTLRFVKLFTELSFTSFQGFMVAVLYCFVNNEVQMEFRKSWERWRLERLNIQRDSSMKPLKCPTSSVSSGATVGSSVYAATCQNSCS
The assay can be described thus: Inhibition of [125I]GLP1 (7-36) amide binding to rat GLP1R expressed in HEK293 cells relative to untreated control. Format: cell-based. The arrangement: concentration or dose not given beside the values. To be noted: concentration not given here. The essentials:
(§1)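 Membranes (17 μg protein) from HEK293 cells stably expressing rat GLP-1R were preincubated 5 h at 4 °C with FlashBlue beads (150 μg). Then 40 pM [125I]GLP-1(7−36) amide or [125I]Exendin(9−39) was added with aprotinin 2 μg/mL, leupeptin 100 μM and test compound at varied concentrations. Incubated overnight at 4 °C, then bound radioactivity counted. Mean ± SEM of two independent experiments.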

The target in assay [2] is T1, Glucagon-like peptide 1 receptor (Rattus norvegicus). The assay can be described thus: Inhibition of [125I]Exendin (9-39) binding to rat GLP1R expressed in HEK293 cells. The settings on record: concentration not given here. The arrangement: concentration or dose not given beside the values. Format: cell-based. In outline: as §1
Assay [3] deals with T2, Glucagon-like peptide 1 receptor (Rattus norvegicus, UniProt P32301).
T2 sequence (P32301 whole entry): T1 sequence (whole entry)
The assay can be described thus: Inhibition of [125I]GLP1 (7-36) amide binding to rat GLP1R expressed in HEK293 cells. Format: cell-based. The essentials:
as §1

For assay [4], the target named is T1, Glucagon-like peptide 1 receptor (Rattus norvegicus). Kind of assay: Agonist activity at rat GLP1R expressed in HEK293 cells assessed as stimulation of cAMP levels incubated for 6 hrs by multiple response element/cAMP response element (MRE/CRE)-driven reporter gene assay relative to 10 nM GLP1. Format: functional, cell-based. In outline: (§2)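 Stable HEK293 line co-expressing rat GLP-1R (pCMV-Tag2B) and a luciferase reporter with 3× MRE plus 1× CRE, seeded at 40000 cells/well and cultured overnight. Compounds in DMSO or GLP-1(7−37) were added for 6 h, then cells were lysed and luciferase read (Steady-Glo). The 10 nM GLP-1 maximum was taken as 100%. Mean ± SEM of two independent experiments; some values come from a single run.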
In general terms: Cyclic AMP is a second messenger, typically raised through Gs and lowered through Gi signalling.

The target in assay [5] is T2, Glucagon-like peptide 1 receptor. Kind of assay: Agonist activity at rat GLP1R expressed in HEK293 cells assessed as stimulation of cAMP levels incubated for 6 hrs by multiple response element/cAMP response element (MRE/CRE)-driven reporter gene assay. Format: functional, cell-based. In outline:
as §2

Assay [6] has as its target T3, Glucagon-like peptide 2 receptor (Homo sapiens) (UniProt O95838).
T3 sequence (whole entry): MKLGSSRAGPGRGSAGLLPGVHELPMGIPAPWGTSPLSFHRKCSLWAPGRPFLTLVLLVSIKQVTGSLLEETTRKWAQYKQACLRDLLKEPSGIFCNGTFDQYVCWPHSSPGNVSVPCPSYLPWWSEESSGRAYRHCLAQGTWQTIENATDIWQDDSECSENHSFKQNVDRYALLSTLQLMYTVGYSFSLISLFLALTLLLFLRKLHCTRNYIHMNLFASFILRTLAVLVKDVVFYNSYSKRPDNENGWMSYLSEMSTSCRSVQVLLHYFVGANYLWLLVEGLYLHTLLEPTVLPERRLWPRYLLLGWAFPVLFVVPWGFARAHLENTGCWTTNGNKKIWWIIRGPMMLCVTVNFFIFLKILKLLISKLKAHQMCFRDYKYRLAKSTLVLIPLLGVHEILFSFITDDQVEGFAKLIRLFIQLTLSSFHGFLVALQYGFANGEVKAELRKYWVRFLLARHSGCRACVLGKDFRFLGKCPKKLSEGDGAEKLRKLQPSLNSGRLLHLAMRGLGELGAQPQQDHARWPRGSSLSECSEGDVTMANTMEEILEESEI
The assay can be described thus: Agonist activity at human GLP2R expressed in HEK293 cells assessed as stimulation of cAMP levels incubated for 6 hrs by multiple response element/cAMP response element (MRE/CRE)-driven reporter gene assay. Format: functional, cell-based. The essentials: (§3)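 HEK293 cells transiently cotransfected with human GLP-2 receptor or glucagon receptor expression vector plus a luciferase reporter carrying three copies of multiple response element and one cAMP response element. Luciferase activity at different compound concentrations was expressed relative to the respective native peptide (GLP-2 or glucagon, 100%). Mean ± SEM of triplicate experiments.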

Assay [7] concerns Mus musculus. The assay can be described thus: Inhibition of acute food intake in intraperitoneally dosed C57BL/6J mouse measured 6 hrs post dose. Format: functional, organism-based. In outline:
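Male C57BL/6J mice (6 weeks, 18−20 g) fasted overnight and given a single ip dose of 0.1, 0.3, 1 or 3 mg or vehicle (1% DMSO, 20% PEG400 in saline). Mice housed singly with a preweighed food pellet, reweighed every 15 or 30 min for 6 h to give cumulative intake. n ≥ 6 per group; mean ± SEM.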

Assay [8] deals with Mus musculus. Kind of assay: Reduction of body weight in C57BL/6J mouse diet-induced obesity model dosed intraperitoneally 3 times per week for 28 days by chronic weight loss study. Format: functional, organism-based. The essentials: (§4)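 Male C57BL/6J mice (8 weeks at start, 18−20 g) kept on high-fat diet (60% fat) for 12 weeks, then randomised by body weight to groups of n = 8−9. Dosed ip Monday/Wednesday/Friday for 28 days with 0, 0.3, 1 or 3 mg in 1% DMSO/20% PEG400/saline, pH 7.4. Body weight recorded daily; a standard-chow group (n = 8) served as reference.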

Assay [9] addresses Glucagon receptor (Homo sapiens) (UniProt P47871). The assay can be described thus: Agonist activity at human glucagon receptor expressed in HEK293 cells assessed as stimulation of cAMP levels incubated for 6 hrs by multiple response element/cAMP response element (MRE/CRE)-driven reporter gene assay. Format: functional, cell-based. The essentials: as §3
Assay [10] concerns Mus musculus. The assay can be described thus: Reduction of body weight in C57BL/6J mouse diet-induced obesity model at 3 mg, ip dosed 3 times per week for 28 days by chronic weight loss study. Format: functional, organism-based. In outline: as §4

Active and inactive are the calls of the source. No cut-off for these calls is given here.

Sequence of Glucagon receptor (Homo sapiens) (P47871 whole entry): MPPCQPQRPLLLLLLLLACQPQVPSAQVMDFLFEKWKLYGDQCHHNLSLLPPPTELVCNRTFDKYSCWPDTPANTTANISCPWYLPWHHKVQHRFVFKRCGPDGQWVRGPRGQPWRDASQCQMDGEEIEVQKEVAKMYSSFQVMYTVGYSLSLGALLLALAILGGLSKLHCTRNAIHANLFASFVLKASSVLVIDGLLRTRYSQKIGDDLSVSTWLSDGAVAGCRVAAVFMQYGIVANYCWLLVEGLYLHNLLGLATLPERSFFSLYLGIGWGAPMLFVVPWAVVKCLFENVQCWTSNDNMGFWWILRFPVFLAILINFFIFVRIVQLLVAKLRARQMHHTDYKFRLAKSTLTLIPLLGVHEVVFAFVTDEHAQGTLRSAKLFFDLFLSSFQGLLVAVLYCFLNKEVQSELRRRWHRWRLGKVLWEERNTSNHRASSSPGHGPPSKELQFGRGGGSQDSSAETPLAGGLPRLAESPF

For orientation: inhibition means the change of the read-out against control, counted positive when it falls. For orientation: IC50 means the midpoint of a concentration-inhibition curve. The EC50 is the concentration needed to bring the measured effect to its halfway point. Consider `CC[C@H](C)[C@H](NC(=O)[C@H](Cc1ccccc1)NC(=O)[C@H](CCC(=O)O)NC(=O)[C@H](CCCCN)NC(=O)[C@H](C)NC(=O)[C@H](C)NC(=O)[C@H](CCC(N)=O)NC(=O)CNC(=O)[C@H](CCC(=O)O)NC(=O)[C@H](CC(C)C)NC(=O)[C@H](Cc1ccc(O)cc1)NC(=O)[C@H](CO)NC(=O)[C@H](CO)NC(=O)[C@@H](NC(=O)[C@H](CC(=O)O)NC(=O)[C@H](CO)NC(=O)[C@@H](NC(=O)[C@H](Cc1ccccc1)NC(=O)[C@@H](NC(=O)CNC(=O)[C@H](CCC(=O)O)NC(=O)[C@H](C)NC(=O)[C@H](Cc1cnc[nH]1)NC(=O)[C@H](CCCNC(=N)N)NC(=O)[C@H](CCC(=O)O)NC(=O)[C@H](Cc1ccccc1)NC(=O)[C@H](CCC(=O)O)NC(=O)[C@H](CC(=O)O)NC(=O)[C@@H](N)Cc1cnc[nH]1)[C@@H](C)O)[C@@H](C)O)C(C)C)C(=O)N[C@@H](C)C(=O)N[C@@H](Cc1c[nH]c2ccccc12)C(=O)N[C@@H](CC(C)C)C(=O)N[C@H](C(=O)N[C@@H](CCCCN)C(=O)NCC(=O)N[C@@H](CCCNC(=N)N)C(=O)NCC(=O)O)C(C)C`, for which the inhibition in [1] was found to be 100%; in [2], 97%. Also, the IC50 in [3] is 1 nM. The Efficacy in [4] amounted to 100%. Also, the EC50 in assay [5] was 0.09 nM. For the same compound, in [6], the outcome was inactive.
`COc1cc([C@H]2[C@](NC(=O)c3ccc(NC(=O)C(C)C)cc3)(C(=O)O)[C@@H](c3ccc(OC(=O)c4cccs4)c(OC)c3)[C@]2(NC(=O)c2ccc(NC(=O)C(C)C)cc2)C(=O)O)ccc1OC(=O)c1cccs1`: the inhibition in [1] worked out at 58.2%; in assay [2], 49.7%. Besides, the half-inhibitory concentration (IC50) in [3] amounted to 300 nM. In assay [4], the Efficacy was 73.6%. For the same compound, the concentration for a half-maximal effect (EC50) in assay [5] worked out at 203 nM. For the same compound, the inhibition entry in assay [7] is “Active”. The Activity result in assay [8] is “Dose-dependent effect”.
`CC[C@H](C)[C@H](NC(=O)[C@H](Cc1ccccc1)NC(=O)[C@H](CC(=O)O)NC(=O)[C@H](CCCNC(=N)N)NC(=O)[C@H](C)NC(=O)[C@H](C)NC(=O)[C@H](CC(C)C)NC(=O)[C@H](CC(N)=O)NC(=O)[C@H](CC(=O)O)NC(=O)[C@H](CC(C)C)NC(=O)[C@@H](NC(=O)[C@@H](NC(=O)[C@H](CC(N)=O)NC(=O)[C@H](CCSC)NC(=O)[C@H](CCC(=O)O)NC(=O)[C@H](CC(=O)O)NC(=O)[C@H](CO)NC(=O)[C@H](Cc1ccccc1)NC(=O)[C@H](CO)NC(=O)CNC(=O)[C@H](CC(=O)O)NC(=O)[C@H](C)NC(=O)[C@@H](N)Cc1cnc[nH]1)[C@@H](C)O)[C@@H](C)CC)C(=O)N[C@@H](CC(N)=O)C(=O)N[C@@H](Cc1c[nH]c2ccccc12)C(=O)N[C@@H](CC(C)C)C(=O)N[C@H](C(=O)N[C@@H](CCC(N)=O)C(=O)N[C@H](C(=O)N[C@@H](CCCCN)C(=O)N[C@H](C(=O)N[C@H](C(=O)N[C@@H](CC(=O)O)C(=O)N[C@@H](CCCNC(=N)N)C(=O)O)[C@@H](C)O)[C@@H](C)CC)[C@@H](C)O)[C@@H](C)CC`: in assay [6], the outcome was Active.
Consider GLUCAGON, for which, in assay [9], the outcome was Active.
As for `COc1cc([C@H]2[C@](NC(=O)c3ccc(NC(=O)OC(C)(C)C)cc3)(C(=O)O)[C@@H](c3ccc(OC(=O)c4cccs4)c(OC)c3)[C@]2(NC(=O)c2ccc(NC(=O)OC(C)(C)C)cc2)C(=O)O)ccc1OC(=O)c1cccs1` (stereo in doubt; 3), the inhibition in [1] came out at 87.2%; in [2] it was 63.1%. The Efficacy in [4] worked out at 96.7%. Further, the outcome in assay [6] and in assay [9] was inactive. Further, the outcome in [10] was Active.

The values above are taken from ChEMBL document CHEMBL2157924, “Cyclobutane derivatives as novel nonpeptidic small molecule agonists of glucagon-like peptide-1 receptor” (J Med Chem, 2012).
